MC4R barr agon = human MC4R agonism via beta-arrestin; P32245; U2OS MC4R beta-arrestin complementation, luminescence; percent of melanotan II response, DMSO zero; activation, % at 8.9 µM; 360,000 tested, 0.98% active;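 active = activation above a per-plate cutoff, the mean activation of sample wells on that plate plus 3 SD, cut at about 8% in these data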
EP2 antag = EP2 receptor (human) inhibition | 260,000 tested, 0.52% active | AID 1422 | P43116 | inhibition, % at 25 µM | C6 glioma cells expressing human EP2, cAMP TR-FRET; cells stimulated with saturating PGE2;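 active = percent inhibition above 40 after rounding to a whole number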;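 note: rat C6 glioma host cells with rolipram phosphodiesterase inhibitor present; the protocol text gives 20 µM as final concentration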
T cell HTS = T cell immune modulators affecting CD8 T cell-vesicle binding | 2C CD8+ T cell-vesicle binding, flow cytometry; hits give low values | 330,000 tested, 0.068% active | response (vesicle binding), % at 7 µM;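 active = response, share of CD8 T cells binding vesicles, and their 90th percentile fluorescence all below set limits, cut at about 80% in these data, passing the limit was not always enough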;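 note: values below 100% mean blocked vesicle binding to the CD8+ T cells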
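System: murine 2C transgenic CD8+ T lymphocytes; also added: QL9-loaded Drosophila micro-vesicles; times: binding 1.5 h at 37 °C; measured by: flow cytometry, PE anti-B7-1 (FL2) versus Alexa647 anti-CD8 (FL8), PFA-fixed; control set: Peptide-free naked vesicles (low) and QL9 vesicles with 0.7% DMSO vehicle (high)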
MC4R antagonist = human MC4R antagonism in cAMP assay; inhibition, % at 6.5 µM; AID 540295; 360,000 tested, 0.48% active; MC4R-expressing cells, MTII-stimulated cAMP, LANCE TR-FRET;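 active = inhibition above its plate's cutoff, the mean of tested wells on that plate plus 3 SD, cut at about 29% in these data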
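Assay system: U2OS cells stably expressing human melanocortin 4 receptor (MC4R) / Dosing: 6.5 µM / Timing: compound 30 min, challenge 1 h, detection 1 h / Measured by: Eu-cAMP/anti-cAMP TR-FRET, emission 671 nm / Replicates: singlicate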
EP2 modulator = modulates human prostaglandin E2 receptor EP2 signaling; P43116; EP2-expressing cells, cAMP HTRF FRET, PGE2 co-stimulation; induction, % at 25 µM; 260,000 tested, 0.83% active;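 active = compounds whose cAMP rise, as percent of the full-agonist control response, exceeds 60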;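 note: rat C6 glioma line stably carrying human EP2 under a CMV promoter; the protocol text gives 20 µM as final concentration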
Granule exo inh = lytic granule exocytosis inhibition; TALL-104 LAMP-1 surface exposure, flow cytometry; cells stimulated with thapsigargin and PMA; inhibition, % at 10 µM; 360,000 tested, 0.66% active; AID 651702;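 active = inhibition above about 55%, limit read from the data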
MC4R barr ag = human MC4R beta-arrestin agonism confirmation; shares compounds with MC4R barr agon; U2OS MC4R beta-arrestin recruitment, luminescence; scaled DMSO 0%, Melanotan II 100%; activation, % at 8.9 µM; 2,400 tested, 31% active;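 active = mean activation across replicates above the hit cutoff set in the earlier primary screen, cut at about 8% in these data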
MOR-DOR barr ag = activates mu-delta opioid heterodimer, MC4R agonist counter-screen | activation, % at 9.2 µM | shares compounds with MC4R barr agon | 2,400 tested, 5.8% active | U2OS PathHunter beta-arrestin, beta-gal luminescence; percent of deltorphin B response, DMSO zero;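 active = mean activation across replicates exceeds the hit threshold derived in the earlier primary screen, cut at about 18% in these data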
Target sequence (P35372 whole entry, looked up): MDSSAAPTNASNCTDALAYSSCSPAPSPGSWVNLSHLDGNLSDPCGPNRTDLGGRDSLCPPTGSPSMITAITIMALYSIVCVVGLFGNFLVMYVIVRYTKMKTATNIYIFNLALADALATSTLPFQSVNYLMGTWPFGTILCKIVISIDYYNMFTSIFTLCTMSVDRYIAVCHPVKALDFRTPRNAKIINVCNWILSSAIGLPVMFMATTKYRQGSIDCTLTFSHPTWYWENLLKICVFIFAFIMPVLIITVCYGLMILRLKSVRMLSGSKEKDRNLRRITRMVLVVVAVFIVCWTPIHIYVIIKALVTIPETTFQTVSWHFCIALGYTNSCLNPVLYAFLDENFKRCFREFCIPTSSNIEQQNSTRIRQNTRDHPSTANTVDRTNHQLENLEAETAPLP
Target sequence (P41143 whole entry, looked up): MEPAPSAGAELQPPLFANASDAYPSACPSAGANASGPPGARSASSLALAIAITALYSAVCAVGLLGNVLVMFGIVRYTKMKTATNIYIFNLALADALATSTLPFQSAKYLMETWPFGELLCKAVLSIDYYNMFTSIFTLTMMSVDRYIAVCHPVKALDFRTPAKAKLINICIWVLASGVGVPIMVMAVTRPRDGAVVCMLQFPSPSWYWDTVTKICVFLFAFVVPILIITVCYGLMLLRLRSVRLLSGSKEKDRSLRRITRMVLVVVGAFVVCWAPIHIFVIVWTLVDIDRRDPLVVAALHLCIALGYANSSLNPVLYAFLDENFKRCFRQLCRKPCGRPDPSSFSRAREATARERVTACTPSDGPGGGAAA
Each line names hits and unclear results; the compound was inactive in the other large screens (follow-up assays come after a bar, where shown). Only some compounds are listed: those with a hit (about 2.6% of all), similar ones and a draw of the others.

O=C(CC1c2ccccc2Oc2ccccc21)Nc1ccccc1C(F)(F)F	MC4R barr agon 16.6 | MC4R barr ag inactive | MOR-DOR barr ag inactive
Cn1c(=O)c2cc(NC(=O)CC(C)(C)C)ccc2n1-c1ccccc1F	none (no result: EP2 antag, T cell HTS, EP2 modulator)
COCCn1c(-c2ccc(-c3ccccc3Cl)o2)nc2c1c(=O)[nH]c(=O)n2CC(C)C	none
O=C1OC[C@H]2CCCC[C@@H](CO)ON12	none (no result: EP2 antag, T cell HTS, EP2 modulator)
NC(=O)c1ccc(C23CC4CC(CC(C4)C2)C3)o1	none
CN(Cc1ccccc1NS(=O)(=O)c1ccc(Cl)cc1)C1CCCCC1	none
CCOc1ccc(NC(=O)/C=C/c2ccccc2)c([N+](=O)[O-])c1	MC4R barr agon 12.9 | MC4R barr ag inactive | MOR-DOR barr ag inactive
CCN1CCN(C(=O)/C=C/c2ccc(OC)cc2)CC1	none (no result: EP2 antag, EP2 modulator)
CC1CCCN(C(=O)CSc2nnc(-c3ccco3)n2C)C1 (stereo not drawn)	none (no result: EP2 antag, EP2 modulator)
O=C(NN=Cc1ccc2c(c1)CCC2)c1cccc([N+](=O)[O-])c1	MC4R barr agon 22.1 (no result: EP2 antag, T cell HTS, EP2 modulator) | MC4R barr ag 12.5 | MOR-DOR barr ag inactive
COC(=O)C1=C(C)N(Cc2ccccc2)C(=O)N[C@H]1c1cccc(C(F)(F)F)c1	none
Cc1ccc(OCC(=O)NC(=S)Nc2cccc(NC(=O)c3ccccc3)c2)cc1	MC4R barr agon 15.2 | MC4R barr ag 17.2 | MOR-DOR barr ag inactive
CCC(C(=O)O)N1C(=O)/C(=C/C(C)=C/c2ccccc2)SC1=S (stereo not drawn)	none
CN1CCCC1c1cccnc1 (stereo not drawn)	none (no result: EP2 modulator)
C[C@H](CO)N1C[C@H](C)[C@@H](CN(C)Cc2ccncc2)OCCCC[C@H](C)Oc2ccc(NC(=O)CCCN(C)C)cc2C1=O	none (no result: MC4R barr agon, EP2 antag, T cell HTS, MC4R antagonist, EP2 modulator)
O=C(c1ccc(CS(=O)Cc2cccc(Cl)c2)o1)N1CCN(C2CCCCC2)CC1 (stereo not drawn)	none (no result: EP2 antag, EP2 modulator)
CCc1nnc(NC(=O)CSc2nc3c(cc2C#N)CCC3)s1	none
COc1cccc(OC)c1C(=O)N1CCN=C1SCc1cccnc1	none
CC1=C(C)/C(=N\OS(=O)(=O)c2ccc(C)cc2)C=CC1=O	none
CCC(c1nnnn1C1CCCCC1)N(Cc1cccs1)Cc1cc2ccc(C)c(C)c2[nH]c1=O (stereo not drawn)	none (no result: MC4R barr agon, T cell HTS, MC4R antagonist, Granule exo inh)
COc1ccc2ccccc2c1/C=N\NC(=O)c1ccc(C)s1	none (no result: EP2 antag, EP2 modulator)
CC(NS(=O)(=O)c1cccc(Cl)c1)C(=O)Nc1ccc(-c2nc3ccccc3s2)cc1 (stereo not drawn)	MC4R barr agon 16.2 | MC4R barr ag 9.9 | MOR-DOR barr ag inactive
O=C(Nc1nc(-c2ccc(F)c(F)c2)cs1)c1ccc(OCC2CCCO2)cc1 (stereo not drawn)	MC4R barr agon 16.9 | MC4R barr ag inactive | MOR-DOR barr ag 28.0
N#Cc1c(C(F)(F)F)cc(-c2cccs2)nc1SCc1cccnc1	MC4R barr agon 12.1 | MC4R barr ag inactive | MOR-DOR barr ag inactive
O=C(O)c1cc(NN=C2c3ccccc3-c3ccccc32)ccc1Cl	none (no result: EP2 antag, EP2 modulator)
O=C1CNC(=O)/C1=C\c1ccc(O)cc1	none
CCCNC(=O)c1ccc(-c2nc3ccccc3s2)s1	MC4R barr agon 11.2 (no result: EP2 antag) | MC4R barr ag inactive | MOR-DOR barr ag inactive
CCCCCCCCCCCCCCCC(=O)NCCO	MC4R barr agon 11.7 | MC4R barr ag inactive | MOR-DOR barr ag inactive
Cc1cc(C)c2nc(-n3nc(C)cc3N)cc(C)c2c1	MC4R barr agon 15 | MC4R barr ag inactive | MOR-DOR barr ag inactive
COc1ccc(Nc2oc(-c3ccc(Cl)cc3)nc2C#N)cc1	MC4R barr agon 18.0 | MC4R barr ag inactive | MOR-DOR barr ag inactive
Cc1c([N+](=O)[O-])cc(C(=O)Nc2ccc(NC(=O)c3ccco3)cc2)cc1[N+](=O)[O-]	MC4R barr agon 10.1 (no result: EP2 antag, EP2 modulator) | MC4R barr ag inactive | MOR-DOR barr ag inactive
CC(=O)Nc1nonc1-c1nc2ccccc2n1CCC(C)C	none (no result: EP2 antag)
O=C(Cn1c(=O)n(CC2CCCO2)c(=O)c2ccccc21)c1ccc(Cl)c(Cl)c1 (stereo not drawn)	MC4R barr agon 10.7 | MC4R barr ag inactive | MOR-DOR barr ag inactive
Cc1nn(C)cc1CNC(=O)C1C2CCC(C2)C1C(=O)O (stereo not drawn)	none (no result: MC4R barr agon, MC4R antagonist, Granule exo inh)
COc1cc(-c2nnc(COc3ccc(Cl)cc3C)o2)cc(OC)c1OC	MC4R barr agon 28.5 | MC4R barr ag inactive | MOR-DOR barr ag inactive
COc1ccc(N=CC2=C(O)c3ccccc3C2=O)c(OC)c1	MC4R barr agon 11.5 | MC4R barr ag inactive | MOR-DOR barr ag inactive
N#Cc1sc2nc(-c3cccs3)cc(-c3ccc(F)cc3)c2c1N	MC4R barr agon 34.5 | MC4R barr ag 19.1 | MOR-DOR barr ag inactive
COC(=O)c1c(NC(=O)c2ccc(F)cc2)sc(C(=O)N2CCOCC2)c1C	none (no result: MC4R barr agon, T cell HTS, MC4R antagonist, Granule exo inh)
CC(C)NC(=O)c1ccccc1NC(=O)C(C)Oc1ccccc1 (stereo not drawn)	none
CCOc1cc(C(=S)N2CCOCC2)ccc1OC(=O)/C=C/c1ccc(OC)c(OC)c1	MC4R barr agon 11.5 | MC4R barr ag inactive | MOR-DOR barr ag inactive
CCCc1cc(=O)n2[nH]c(C)c(-c3ccccc3OC)c2n1	none (no result: EP2 antag, T cell HTS, EP2 modulator)
Cn1c(SCC(=O)c2ccc(F)cc2)ncc(C(=O)Nc2ccccc2)c1=O	none (no result: EP2 antag, EP2 modulator)
COc1ccc(-c2nn3c(-c4ccc(F)cc4)nnc3s2)cc1	none
CC(C)CC(NC(=O)C(Cc1ccc(OCc2ccccc2)cc1)NC(=O)OC(C)(C)C)C(N)=O (stereo not drawn)	none
CC1=CC2=NC(=O)/C(=C\c3cccn3CCOc3ccc(C)c(C)c3)C(=N)N2O1	MC4R barr agon 13.7 | MC4R barr ag inactive | MOR-DOR barr ag inactive
CCOC(=O)c1c(C)[nH]c(C)c1C(=O)CSc1nnc(-c2ccc(OC(F)F)cc2)o1	MC4R barr agon 28.7 | MC4R barr ag inactive | MOR-DOR barr ag inactive
COc1ccc(C(=O)NCC(=O)NCC(=O)OCC(=O)c2ccc(Br)cc2)cc1	none (no result: EP2 antag, EP2 modulator)
CNS(=O)(=O)c1cccc(C(=O)OCC(=O)Nc2ccc(-c3nc4ccc(C)cc4s3)cc2)c1	MC4R barr agon 15.6 | MC4R barr ag inactive | MOR-DOR barr ag inactive
NC(c1csc(NC(=O)Nc2cccc(Cl)c2)n1)C1CCCCC1 (stereo not drawn)	MC4R barr agon 13.2 (no result: EP2 antag, T cell HTS, EP2 modulator) | MC4R barr ag 20.0 | MOR-DOR barr ag inactive
Clc1ccc(-c2nc3nc4ccccc4nc3n2Cc2ccco2)cc1	MC4R barr agon 20.1 | MC4R barr ag inactive | MOR-DOR barr ag inactive

Assay outcomes from PubChem BioAssay.
